Measured values reported in publication PMC7668563 (International journal of molecular biology (Edmond, Okla.), 2020).

Key:
[1] = biological target: T1, apo-human transferrin (apo-hTf) (Homo sapiens, UniProt P02787); experiment: Fluorescence resonance energy transfer; format: binding; conditions: for Förster critical energy transfer distance R0 / binding distance r (donor-acceptor): k^2=2/3, n=1.336, ØD=0.118; for efficiency of energy transfer E: room temperature, 1.0×10^−5 mol L^−1 each
In short: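 Emission spectrum of 1.0×10−5 mol L−1 apo-hTf and absorption spectrum of 1.0×10−5 mol L−1 test compound were recorded in 20 mM Tris-HCl pH 7.4 at room temperature, 260–450 nm, and their spectral overlap determined. E was calculated from apo-hTf fluorescence without and with equimolar test compound. R0 and donor–acceptor distance r came from Förster equations.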

[2] = biological target: T1, apo-human transferrin (apo-hTf); experiment: Thermodynamic parameters of apo-hTf complex formation; format: binding; conditions: for ∆H° / ∆S°: pH 7.4, from Ksv at 296-317 K
In short: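 Ksv values were obtained from apo-hTf fluorescence quenching at pH 7.4 at 296, 303, 310 and 317 K. ΔH°, ΔS° and ΔG° were derived from linear regression of ln(Ksv) vs 1/T (Van't Hoff equation).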

[3] = biological target: T1, apo-human transferrin (apo-hTf); experiment: Far-UV circular dichroism titration of apo-hTf, secondary structure content
In short: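 Apo-hTf (4.0×10−7 mol L−1) in 2 mM Tris-HCl pH 7.4 was titrated with a 1.0×10−3 mol L−1 stock of test compound in Tris-HCl/2% DMSO, to final 0–2.4×10−6 mol L−1. Far-UV CD was recorded from 190–250 nm under nitrogen in a 1.0 cm cell: six scans at 100 nm/min. Baseline was buffer ± DMSO at room temperature. α-Helix was derived from MRE at 208 nm; β-sheet and random coil by the CD-RRG method.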

[4] = system: human breast adenocarcinoma cell line, MCF-7; experiment: MTT cell viability assay on MCF-7, 72 h exposure; format: cell-based; conditions: for IC50 (±SD), MCF-7: MCF-7, 72 h of exposure
In short: (§1)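 HT-29 was grown in McCoy's 5A with 10% FBS. MCF-7 was grown in MEM with 10% FBS and 0.01 mg/mL insulin. Both were kept at 37°C, 5% CO2, trypsinized at 70–80% confluency and seeded at 1.5×10^4 cells/well for 24 h. Cells were then exposed for 72 h to test compound in 5% DMSO/95% medium, with DMSO-medium controls. MTT was added as a 2.67 mg/mL solution for 2 h. Formazan was dissolved in 10% Triton X-100/isopropanol and read at A570 minus A620. IC50 came from a sigmoidal fit of viability vs log concentration, eight replicas, triplicate, ±SD.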

[5] = biological target: T1, apo-human transferrin (apo-hTf); experiment: UV-Vis absorbance titration of apo-hTf; format: binding; conditions: for Ka at 280 nm: absorbance at 280 nm; for Association constants, Ka, 280 nm: absorbance of apo-hTf at 280 nm, pH 7.4
[6] = system: human colorectal adenocarcinoma cell line, HT-29; experiment: MTT cell viability assay on HT-29, 72 h exposure; format: cell-based; conditions: read-out: IC50 (±SD), HT-29, HT-29, 72 h of exposure
In short: as §1

[7] = biological target: T1, apo-human transferrin (apo-hTf); experiment: Fluorescence quenching of apo-hTf; format: binding; conditions: for biomolecular quenching rate constant kq: kq=Ksv/τ0; for Stern-Volmer quenching constant Ksv / number of binding sites n: pH 7.4; for quenching association constant Ka: pH 7.4, modified Stern-Volmer
In short: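 Intrinsic fluorescence of apo-hTf in Tris-HCl pH 7.4 was titrated with test compound (Tris-HCl/2% DMSO). Conditions: excitation 280 nm, emission 290–500 nm, slits 10/5 nm, 1.0 cm quartz cell, at 296, 303, 310 and 317 K, triplicate titrations. Intensities were corrected for inner filter effect using absorbances at excitation and emission wavelengths. Ksv came from Stern-Volmer plots of F0/F vs [Q]; kq = Ksv/τ0 (τ0 ~1.0×10−8); Ka and n came from the modified Stern-Volmer equation.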

T1 sequence (P02787 20-698): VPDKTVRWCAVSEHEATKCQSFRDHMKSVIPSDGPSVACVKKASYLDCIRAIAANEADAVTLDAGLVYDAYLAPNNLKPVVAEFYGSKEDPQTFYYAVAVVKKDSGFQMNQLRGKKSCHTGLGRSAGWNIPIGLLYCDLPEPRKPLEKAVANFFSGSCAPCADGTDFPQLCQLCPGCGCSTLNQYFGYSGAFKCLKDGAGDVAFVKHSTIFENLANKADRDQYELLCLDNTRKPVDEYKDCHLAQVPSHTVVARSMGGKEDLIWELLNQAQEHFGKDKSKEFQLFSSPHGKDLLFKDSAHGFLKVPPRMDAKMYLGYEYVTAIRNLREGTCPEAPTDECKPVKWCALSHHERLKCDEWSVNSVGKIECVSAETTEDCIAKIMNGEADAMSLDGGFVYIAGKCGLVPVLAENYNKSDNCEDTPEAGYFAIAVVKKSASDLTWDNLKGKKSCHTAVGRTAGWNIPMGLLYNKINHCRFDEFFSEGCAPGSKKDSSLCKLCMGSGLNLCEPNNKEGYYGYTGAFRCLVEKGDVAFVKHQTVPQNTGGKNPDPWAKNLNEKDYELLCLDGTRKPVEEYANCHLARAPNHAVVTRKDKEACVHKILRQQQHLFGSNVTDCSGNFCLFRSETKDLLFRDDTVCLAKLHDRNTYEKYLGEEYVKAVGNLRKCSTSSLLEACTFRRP

## C1CCCC1.C1CCCC1.[Cl][Nb][Cl] [Cp2NbCl2]
[1]
  Förster critical energy transfer distance R0: 2.56 nm
  binding distance r (donor-acceptor): 3.04 nm
  efficiency of energy transfer E: 0.26
[2]; 296 K
  ∆G°: -5.963 kcal/mol
[2]; 303 K
  ∆G°: -6.164 kcal/mol
[2]; 310 K
  ∆G°: -6.362 kcal/mol
[2]; 317 K
  ∆G°: -6.561 kcal/mol
[2]
  ∆H°: 2.431 kcal/mol
  ∆S°: 118.65 J/mol K
[3]; compound concentration 0.4 (M)
  other secondary structure content of apo-hTf: 19.5%
  random coil content of apo-hTf: 33.8%
  α-helix content of apo-hTf: 29%
  β-sheet content of apo-hTf: 17.7%
[3]; compound concentration 0.8 (M)
  other secondary structure content of apo-hTf: 19.4%
  random coil content of apo-hTf: 34%
  α-helix content of apo-hTf: 28.7%
  β-sheet content of apo-hTf: 17.9%
[3]; compound concentration 1.2 (M)
  other secondary structure content of apo-hTf: 19.7%
  random coil content of apo-hTf: 34.2%
  α-helix content of apo-hTf: 27.6%
  β-sheet content of apo-hTf: 18.5%
[3]; compound concentration 1.6 (M)
  other secondary structure content of apo-hTf: 19.8%
  random coil content of apo-hTf: 34.4%
  α-helix content of apo-hTf: 26.9%
  β-sheet content of apo-hTf: 18.9%
[3]; compound concentration 2 (M)
  other secondary structure content of apo-hTf: 20.2%
  random coil content of apo-hTf: 34.6%
  α-helix content of apo-hTf: 26.2%
  β-sheet content of apo-hTf: 19%
[3]; compound concentration 2.4 (M)
  other secondary structure content of apo-hTf: 20.4%
  random coil content of apo-hTf: 34.8%
  α-helix content of apo-hTf: 25.4%
  β-sheet content of apo-hTf: 19.4%
[4]; read-out: IC50 (±SD), MCF-7, MCF-7, 72 h of exposure
  IC50: 1300 µM
[5]
  Ka at 280 nm: 3000 M⁻¹
  Association constants, Ka, 280 nm: 3 10^3 M^−1
[6]
  IC50: 266 µM
[7]; 296 K
  biomolecular quenching rate constant kq: 2.523e+12 M⁻¹ s⁻¹
  Stern-Volmer quenching constant Ksv: 25230 M⁻¹
  number of binding sites n: 1.26
  quenching association constant Ka: 325300 M⁻¹
[7]; 303 K
  biomolecular quenching rate constant kq: 2.804e+12 M⁻¹ s⁻¹
  Stern-Volmer quenching constant Ksv: 28040 M⁻¹
  number of binding sites n: 1.27
  quenching association constant Ka: 408100 M⁻¹
[7]; 310 K
  biomolecular quenching rate constant kq: 3.056e+12 M⁻¹ s⁻¹
  Stern-Volmer quenching constant Ksv: 30560 M⁻¹
  number of binding sites n: 1.28
  quenching association constant Ka: 485500 M⁻¹
[7]; 317 K
  biomolecular quenching rate constant kq: 3.323e+12 M⁻¹ s⁻¹
  Stern-Volmer quenching constant Ksv: 33230 M⁻¹
  number of binding sites n: 1.29
  quenching association constant Ka: 562300 M⁻¹

## [Cl][Zr+2][Cl].c1cc[cH-]c1.c1cc[cH-]c1 [Cp2ZrCl2]
[1]
  Förster critical energy transfer distance R0: 7.3 nm
  binding distance r (donor-acceptor): 10.03 nm
  efficiency of energy transfer E: 0.129
[2]; 296 K
  ∆G°: -4.57 kcal/mol
[2]; 303 K
  ∆G°: -4.584 kcal/mol
[2]; 310 K
  ∆G°: -4.598 kcal/mol
[2]; 317 K
  ∆G°: -4.613 kcal/mol
[2]
  ∆H°: -3.975 kcal/mol
  ∆S°: 8.41 J/mol K
[3]; compound concentration 0.4 (M)
  other secondary structure content of apo-hTf: 18.9%
  random coil content of apo-hTf: 33.8%
  α-helix content of apo-hTf: 29.2%
  β-sheet content of apo-hTf: 18.1%
[3]; compound concentration 0.8 (M)
  other secondary structure content of apo-hTf: 18.8%
  random coil content of apo-hTf: 33.9%
  α-helix content of apo-hTf: 29.1%
  β-sheet content of apo-hTf: 18.2%
[3]; compound concentration 1.2 (M)
  other secondary structure content of apo-hTf: 18.8%
  random coil content of apo-hTf: 33.9%
  α-helix content of apo-hTf: 29%
  β-sheet content of apo-hTf: 18.3%
[3]; compound concentration 1.6 (M)
  other secondary structure content of apo-hTf: 18.9%
  random coil content of apo-hTf: 33.9%
  α-helix content of apo-hTf: 28.8%
  β-sheet content of apo-hTf: 18.4%
[3]; compound concentration 2 (M)
  other secondary structure content of apo-hTf: 18.9%
  random coil content of apo-hTf: 34%
  α-helix content of apo-hTf: 28.6%
  β-sheet content of apo-hTf: 18.5%
[3]; compound concentration 2.4 (M)
  other secondary structure content of apo-hTf: 18.9%
  random coil content of apo-hTf: 34.1%
  α-helix content of apo-hTf: 28.4%
  β-sheet content of apo-hTf: 18.6%
[4]
  IC50 (±SD), MCF-7: proliferative activity
[4]; listed as Cp^2ZrCl^2
  IC50 (±SD), MCF-7: Proliferative
[5]
  Ka at 280 nm: 2220 M⁻¹
  Association constants, Ka, 280 nm: 2.22 10^3 M^−1
[6]
  IC50: 774 µM
[7]; 296 K
  biomolecular quenching rate constant kq: 2.39e+11 M⁻¹ s⁻¹
  Stern-Volmer quenching constant Ksv: 2390 M⁻¹
  number of binding sites n: 1.07
  quenching association constant Ka: 4400 M⁻¹
[7]; 303 K
  biomolecular quenching rate constant kq: 1.97e+11 M⁻¹ s⁻¹
  Stern-Volmer quenching constant Ksv: 1970 M⁻¹
  number of binding sites n: 1.03
  quenching association constant Ka: 2600 M⁻¹
[7]; 310 K
  biomolecular quenching rate constant kq: 1.79e+11 M⁻¹ s⁻¹
  Stern-Volmer quenching constant Ksv: 1790 M⁻¹
  number of binding sites n: 1.01
  quenching association constant Ka: 2000 M⁻¹
[7]; 317 K
  biomolecular quenching rate constant kq: 1.5e+11 M⁻¹ s⁻¹
  Stern-Volmer quenching constant Ksv: 1500 M⁻¹
  number of binding sites n: 1
  quenching association constant Ka: 1600 M⁻¹
